Bioassay records (PubChem)
Compounds with a hit are over-represented: about 2.2% of the library has one in this group of screens.
FLuc inh counter: counter-screen for luciferase assay inhibitors: firefly luciferase inhibition; ATPLite firefly luciferase biochemical luminescence, 10 min; inhibition, % at 10 µM; 1.5% of 200,000 active; AID 1006;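 active = inhibition above about 50% when tested at 10 µM, limit read from the data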
Target sequence (P08659 whole entry, looked up): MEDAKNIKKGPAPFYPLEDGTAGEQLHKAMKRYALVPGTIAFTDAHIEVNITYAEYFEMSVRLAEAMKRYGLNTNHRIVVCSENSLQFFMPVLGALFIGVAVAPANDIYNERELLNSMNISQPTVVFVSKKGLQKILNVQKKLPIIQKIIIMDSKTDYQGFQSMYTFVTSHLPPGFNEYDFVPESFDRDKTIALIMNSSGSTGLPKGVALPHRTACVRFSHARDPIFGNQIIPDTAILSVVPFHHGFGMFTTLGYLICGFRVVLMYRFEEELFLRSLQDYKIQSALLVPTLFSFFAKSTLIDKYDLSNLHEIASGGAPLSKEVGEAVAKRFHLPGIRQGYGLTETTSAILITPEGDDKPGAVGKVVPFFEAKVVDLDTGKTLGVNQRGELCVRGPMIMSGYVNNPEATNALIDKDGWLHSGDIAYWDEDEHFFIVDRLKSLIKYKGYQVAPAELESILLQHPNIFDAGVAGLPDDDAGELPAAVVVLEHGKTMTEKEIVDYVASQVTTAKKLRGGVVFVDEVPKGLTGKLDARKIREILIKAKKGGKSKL
C8 TRAIL sens: sensitizes caspase-8 expressing cells to TRAIL | inhibition (viability loss, TRAIL sensitization), % at 10 µM | 1% of 360,000 active | NB7+C8 cells + TRAIL, ATPlite viability luminescence | AID 624354;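 active = compounds causing at least 50% loss of cell viability in the single-dose screen, relative to plate controls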
NF-kB neuron act: compounds increasing NF-kB expression in human neuronal cells | 1.6% of 190,000 active | NF-kB reporter expression; stronger effect = higher value | fold change at 12.5 µM; in the data active = fold change above about 3.3
APP 5'UTR act: activates APP 5'UTR luciferase reporter; SH-SY5Y APP 5'UTR luciferase reporter, luminescence; zero percent = DMSO vehicle wells; activation, % at 2 µM; 1% of 190,000 active; AID 1276;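 active = activation above a set limit, based on mean plus 3 SD of controls, cut at about 140% in these data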
PPC-1+TRAIL kill: compounds killing PPC-1 cancer cells with TRAIL present (potentiator screen, no TRAIL-free arm); PPC-1 cells + TRAIL, ATPLite viability luminescence; cell killing (% activity), % at 4 µM or 5 µM; 0.41% of 220,000 active; AID 1443;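 active = cell killing above 50% in the first pass at 4 µM, then a duplicate retest at 5 µM averaging 50% or more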;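 note: plate controls were cells with TRAIL plus DMSO for no effect and medium-only wells lacking cells for full effect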
FLuc act counter: affects firefly luciferase, flagging false hits in luciferase stimulation screens | P08659 | ATPlite luciferase biochemical, luminescence, 10 min; 0 = ATP-free wells, 1 = DMSO control | activation factor at 10 µM | 200,000 tested, under 10 active | AID 1027;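 active = luciferase activation factor, scaled between plate controls, of at least 2 with compound at 10 µM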
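Assay system: Luciferase/luciferin detection reagent, cell-free biochemical luciferase assay / Also added: ATP substrate / Schedule: 10 min at ambient temperature / Measured by: luminescence measurement of luciferase light output / Benchmarks: low control with PBS replacing ATP, high control enzyme plus ATP without compound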
An asterisk follows results filed as active; / = not tested or not shown.

SMILES	FLuc inh counter	C8 TRAIL sens	NF-kB neuron act	APP 5'UTR act	PPC-1+TRAIL kill	FLuc act counter
O=C(CCS(=O)(=O)c1ccccc1)Nc1ccc2c(c1)OCO2	-2.5	1.5	2.2	-1.8	0.5	1
CC(=O)n1cc(N(C(=O)CCl)c2ccc([N+](=O)[O-])cc2)c2ccccc21	/	72.3*	/	/	8.1	/
Cc1ccc(NC(=O)c2ccc3nc[nH]c3c2)nc1	/	31.4	/	/	/	/
COc1cccc(/C=N/Nc2nc(Nc3ccccc3)nc(-n3nc(C)cc3C)n2)c1O	4.8	60.6*	0.96	-79.1	-0.2	1
CC(=O)Nc1cccc(-c2nc3ccccc3s2)c1	22.9	10.4	3.02	64.1	29.1	0.8
Oc1cccc(-c2nnc(-c3cccc(O)c3)nn2)c1	/	87.8*	/	/	/	/
COCCCN1C(=O)C(CC(=O)NC(c2ccccc2)c2ccccc2)CC(C(=O)N2CCOCC2)=C1C (stereo not given)	/	1.5	/	/	/	/
COc1ccc(C(O)c2nc(-c3ccc(F)c(Cl)c3)cs2)cc1 (stereo not given)	/	-11.8	/	/	/	/
CN(C)S(=O)(=O)c1ccc2nc(NC(=O)c3cccnc3)sc2c1	55.4*	20.9	1.63	83.2	26.9	0.4
c1ccc2oc(-c3csc(N4CCOCC4)n3)cc2c1	85.8*	53.3*	5.79*	137.7*	-2.4	0.1
Cc1nn(CC(=O)NCCCN2CCC(Cc3ccccc3)CC2)c(=O)c2cc(-c3ccccc3)nn12	/	23.2	/	/	/	/
COC(=O)C[C@H]1C=C[C@H](NC(=O)c2cccc(F)c2)[C@@H](CO)O1	/	-9.2	/	/	/	/
COc1cc(SC)ccc1C(=O)NCCc1ccccc1	5.9	6.6	3.52*	85.4	10.6	0.9
COc1ccc(CNC(=O)C[C@@H]2C=C[C@@H](NS(=O)(=O)c3cccc(OC)c3)[C@@H](CO)O2)cc1	/	-2.8	/	/	/	/
COCCNc1c(-c2cc3ccc(C)c(C)c3[nH]c2=O)nc2ccccn12	69.7*	61.1*	2.2	120.6	13.9	0.3
CCCc1ccc(-c2cc(C(=O)Nc3ccc([N+](=O)[O-])cn3)c3ccccc3n2)cc1	58.1*	51.1*	0.93	22.7	18.5	0.4
COc1ccccc1C(=O)Nc1nnc(-c2ccco2)s1	51.4*	26.3	3.16	145.0*	24.4	0.5
CC(=O)Nc1cccc(-c2ccnc3c2CC(C(=O)NCc2ccc(N(C)C)cc2)O3)c1 (stereo not given)	/	13.8	/	/	/	/
CC1=CC(=C2C(=O)c3ccccc3C2=O)C=C(C)O1	2.5	26.4	2.37	11.3	14.4	1
O=C(/C=C/Sc1ccccc1)c1ccc(Cl)cc1	60.8*	16.6	6.25*	-5.4	22.6	0.4
O=C(/C=C/Sc1ccccc1)c1ccccc1	87.5*	-2.7	5.22*	18.3	19.3	0.1
CCCOc1ccc(-c2nnc(N)s2)cc1	60.2*	38.3	2.14	48.5	-7.0	0.4
CCOC(=O)c1c(C)sc2c1N(C(=O)CCl)c1cc(Cl)ccc1S2	-6.1	55.0*	0.19	1.6	4.6	1.1
COc1cccc(C(=O)Nc2ccc(C(F)(F)F)n(C)c2=O)c1	56.4*	43.5	1.29	135.7*	28.3	0.4
Cc1ccc(NC(=O)c2cc(F)c(F)cc2Cl)nc1	35.3	17.3	2.8	128.1	19.7	0.6
SMILES	FLuc inh counter	C8 TRAIL sens	NF-kB neuron act	APP 5'UTR act	PPC-1+TRAIL kill	FLuc act counter
CC(=O)Nc1cccc(NC(=O)Nc2ccc(C(C)=O)cc2)c1	28.8	13.8	1.32	6.7	18.6	0.7
COc1ccc(-c2cc3c(=O)n(CC(=O)N4CCN(C)CC4)ncn3n2)cc1	/	58.8*	/	/	/	/
O=C(O)c1cccc(NC(=O)c2ccc(Cl)c(S(=O)(=O)N3CCCCCC3)c2)c1	65.4*	38.3	1.9	97.9	28.3	0.3
O=c1[nH]c(/C=C/c2cccc3ccccc23)nc2ccccc12	-1.7	-1.8	1.35	16.1	-4.1	1
O=C(Nc1ccccc1-c1ccccc1)c1ccc(Cl)c([N+](=O)[O-])c1	-8.3	-4.8	0.98	9.1	94.0*	1.1
O=[N+]([O-])c1ccccc1/C=C/C=N/N1CCCCC1	46.3	11.9	4.48*	99.2	15.7	0.5
CCCCNC(=O)C1(C)CCCCN1C(=O)c1c(Cl)cccc1Cl (stereo not given)	/	-1.0	/	/	/	/
COc1ccc(/C=N/Nc2nccnc2Cl)cc1	70.0*	46.3	3.18	164.5*	34.2	0.3
CC(=O)N(CN1C(=O)c2ccccc2C1=O)c1cccc(C)c1	-7.0	-5.0	0.86	4.5	6.6	1.1
Cc1ccc(Cn2ccc(NC(=O)c3noc4c3CCCCC4)n2)cc1	0.5	2.5	1.3	-2.4	3.2	1
O=C1C(C2=C(O)c3ccccc3C2=O)=Nc2ccccc21	30.4	88.6*	1.03	31.0	17.4	0.7
